Activity calls are given as the source filed them. The calls are words filed in the database; no cut-off is given here.
Tests used:
[1] = AUC in fat of CD-1 female mouse at 10 mg/kg, ip single dose by LC-MS/MS analysis; conditions: CD-1, mouse
[2] = Cmax in fat of CD-1 female mouse at 10 mg/kg, ip single dose by LC-MS/MS analysis; conditions: CD-1, mouse
[3] = AUC in lung of CD-1 female mouse at 10 mg/kg, ip single dose by LC-MS/MS analysis; conditions: CD-1, mouse
[4] = Cmax in lung of CD-1 female mouse at 10 mg/kg, ip single dose by LC-MS/MS analysis; conditions: CD-1, mouse
[5] = AUC in plasma of CD-1 female mouse at 10 mg/kg, ip single dose by LC-MS/MS analysis; conditions: CD-1, mouse
[6] = Cmax in plasma of CD-1 female mouse at 10 mg/kg, ip single dose by LC-MS/MS analysis; conditions: CD-1, mouse
[7] = Drug metabolism in human NCI-H2122 cells assessed as (R)-4-(amino(phenyl)methyl)-N-(6-hydroxybenzo[d]thiazol-2-yl)-benzamide formation at 100 nM by LC-MS/MS analysis; assay type: ADME, cell-based; conditions: nci-h2122, 0.1 µM
Summary of the method: (§1)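 H2122 and H1155 pLVX (empty vector) cells, 4000/well, adhered overnight. Then fresh medium with 100 nM prodrug, ±1 μM HET0016 (CYP4A/4F inhibitor), at 37 °C, 5% CO2. At varying times, cells and medium lysed and protein-precipitated with 2 volumes methanol/0.2% formic acid containing internal standard, then spun at 16,000g for 5 min. Parent and demethylated metabolite quantified by LC-MS/MS against standard curves in blank cell lysates.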

[8] = Drug level in tumor of nod-SCID mouse xenografted with human NCI-H2122 cells at 20 mg/kg, ip single dose and measured after 7 hrs by LC-MS/MS analysis; conditions: read-out: Drug uptake
[9] = Half life in human NCI-H2122 cells at 100 nM by LC-MS/MS analysis; assay type: ADME, cell-based
Summary of the method: as §1

[10] = Half life in human NCI-H1155 cells at 100 nM by LC-MS/MS analysis; assay type: ADME, cell-based
Summary of the method: as §1

[11] = Half life in human NCI-H2122 cells at 100 nM in presence of CYP4F inhibitor HET0016 by LC-MS/MS analysis; assay type: ADME, cell-based; conditions: with HET0016 (CYP4F inhibitor), concentration not stated
Summary of the method: as §1

[12] = Drug metabolism in human NCI-H1155 cells assessed as (R)-4-(amino(phenyl)methyl)-N-(6-hydroxybenzo[d]thiazol-2-yl)-benzamide formation at 100 nM by LC-MS/MS analysis; assay type: ADME, cell-based; conditions: nci-h1155, 0.1 µM
Summary of the method: as §1

[13] = Drug metabolism in human NCI-H2122 cells assessed as (R)-4-(amino(phenyl)methyl)-N-(6-hydroxybenzo[d]thiazol-2-yl)-benzamide formation at 100 nM by in presence of CYP4F inhibitor HET0016 LC-MS/MS analysis; assay type: ADME, cell-based; conditions: nci-h2122, 0.1 µM
Summary of the method: as §1

NCI-H2122 [14] = experiment: Antitumor activity against human NCI-H2122 cells xenografted in nod-SCID mouse fed normal chow diet at 20 mg/kg, ip QD for 3 weeks; assay type: functional, organism-based
Summary of the method: (§2)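 Female NOD-SCID mice, 6–8 weeks, on control diet (4.1% soybean-oil fat) or fat-free diet (0.1% fat). Three days later, 5 × 10⁶ H2122 cells injected subcutaneously into the left flank. At ~100 mm³, randomized to groups of six. Dosing 10 mg/kg BID, 20 mg/kg QD, or vehicle BID (10% DMSO, 10% Kolliphor EL, 80% 50 mM lactic acid pH 3.6) for three weeks. Caliper measurements twice weekly; volume = length × width² × π/6.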

NCI-H2122 [15] = experiment: Antitumor activity against human NCI-H2122 cells xenografted in nod-SCID mouse fed normal chow diet at 10 mg/kg, ip BID for 3 weeks; assay type: functional, organism-based
Summary of the method: as §2

NCI-H2122 [16] = experiment: Antitumor activity against human NCI-H2122 cells xenografted in nod-SCID mouse fed fat-free diet at 20 mg/kg, ip QD for 3 weeks; assay type: functional, organism-based
Summary of the method: as §2

NCI-H2122 [17] = experiment: Antitumor activity against human NCI-H2122 cells xenografted in nod-SCID mouse fed fat-free diet at 10 mg/kg, ip BID for 3 weeks; assay type: functional, organism-based
Summary of the method: as §2

[18] = Drug level in plasma of normal chow diet fed nod-SCID mouse xenografted with NCI-H2122 cells at 20 mg/kg, ip QD for 3 weeks and measured 3 hrs after final dose by LC-MS/MS analysis; assay type: ADME, organism-based
Summary of the method: (§3)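 Xenografted NOD-SCID mice on control or fat-free diet, dosed for three weeks, euthanized 3 h after the last dose. Plasma and tumor homogenate (3 volumes PBS) mixed with 2 volumes acetonitrile or methanol with 0.15% formic acid and internal standard, then centrifuged. Drug form quantified by LC-MS/MS against spiked blank-matrix standard curves.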

[19] = Drug level in tumor of normal chow diet fed nod-SCID mouse xenografted with NCI-H2122 cells at 20 mg/kg, ip QD for 3 weeks and measured 3 hrs after final dose by LC-MS/MS analysis; assay type: ADME, organism-based, Neoplasm; conditions: read-out: Drug uptake
Summary of the method: as §3

[20] = Drug level in plasma of fat-free diet fed nod-SCID mouse xenografted with NCI-H2122 cells at 20 mg/kg, ip QD for 3 weeks and measured 3 hrs after final dose by LC-MS/MS analysis; assay type: ADME, organism-based
Summary of the method: as §3

[21] = Drug level in tumor of fat-free diet fed nod-SCID mouse xenografted with NCI-H2122 cells at 20 mg/kg, ip QD for 3 weeks and measured 3 hrs after final dose by LC-MS/MS analysis; assay type: ADME, organism-based, Neoplasm; conditions: read-out: Drug uptake
Summary of the method: as §3

[22] = Toxicity in normal chow diet fed nod-SCID mouse xenografted with NCI-H2122 cells assessed as effect on behavior at 20 mg/kg, ip QD for 3 weeks; assay type: organism-based; conditions: in vivo, 504 h
[23] = Toxicity in normal chow diet fed nod-SCID mouse xenografted with NCI-H2122 cells assessed as effect on appearance at 20 mg/kg, ip QD for 3 weeks; assay type: organism-based; conditions: in vivo, 504 h
[24] = Toxicity in normal chow diet fed nod-SCID mouse xenografted with NCI-H2122 cells assessed as effect on body weight at 20 mg/kg, ip QD for 3 weeks; assay type: organism-based; conditions: in vivo, 504 h
[25] = Toxicity in fat-free diet fed nod-SCID mouse xenografted with NCI-H2122 cells assessed as effect on behavior at 20 mg/kg, ip QD for 3 weeks; assay type: organism-based; conditions: in vivo, 504 h
[26] = Toxicity in fat-free diet fed nod-SCID mouse xenografted with NCI-H2122 cells assessed as effect on appearance at 20 mg/kg, ip QD for 3 weeks; assay type: organism-based; conditions: in vivo, 504 h
[27] = Toxicity in fat-free diet fed nod-SCID mouse xenografted with NCI-H2122 cells assessed as effect on body weight at 20 mg/kg, ip QD for 3 weeks; assay type: organism-based; conditions: in vivo, 504 h
[28] = Toxicity in normal chow diet fed nod-SCID mouse xenografted with NCI-H2122 cells assessed as effect on behavior at 10 mg/kg, ip BID for 3 weeks; assay type: organism-based; conditions: in vivo, 504 h
[29] = Toxicity in normal chow diet fed nod-SCID mouse xenografted with NCI-H2122 cells assessed as effect on appearance at 10 mg/kg, ip BID for 3 weeks; assay type: organism-based; conditions: in vivo, 504 h
[30] = Toxicity in normal chow diet fed nod-SCID mouse xenografted with NCI-H2122 cells assessed as effect on body weight at 10 mg/kg, ip BID for 3 weeks; assay type: organism-based; conditions: in vivo, 504 h
[31] = Toxicity in fat-free diet fed nod-SCID mouse xenografted with NCI-H2122 cells assessed as effect on behavior at 10 mg/kg, ip BID for 3 weeks; assay type: organism-based; conditions: in vivo, 504 h
[32] = Toxicity in fat-free diet fed nod-SCID mouse xenografted with NCI-H2122 cells assessed as effect on appearance at 10 mg/kg, ip BID for 3 weeks; assay type: organism-based; conditions: in vivo, 504 h
[33] = Toxicity in fat-free diet fed nod-SCID mouse xenografted with NCI-H2122 cells assessed as effect on body weight at 10 mg/kg, ip BID for 3 weeks; assay type: organism-based; conditions: in vivo, 504 h
[34] = Toxicity in fat-free diet fed nod-SCID mouse xenografted with NCI-H2122 cells assessed as body weight loss at 10 mg/kg, ip BID for 3 weeks (reference value: <5%); assay type: organism-based; conditions: in vivo, 504 h
[35] = Toxicity in fat-free diet fed nod-SCID mouse xenografted with NCI-H2122 cells assessed as body weight loss at 20 mg/kg, ip QD for 3 weeks (reference value: <5%); assay type: organism-based; conditions: in vivo, 504 h
[36] = Toxicity in normal chow diet fed nod-SCID mouse xenografted with NCI-H2122 cells assessed as body weight loss at 10 mg/kg, ip BID for 3 weeks (reference value: <5%); assay type: organism-based; conditions: in vivo, 504 h
[37] = Toxicity in normal chow diet fed nod-SCID mouse xenografted with NCI-H2122 cells assessed as body weight loss at 20 mg/kg, ip QD for 3 weeks (reference value: <5%); assay type: organism-based; conditions: in vivo, 504 h

For COc1ccc2nc(NC(=O)c3ccc(C(O)c4ccccn4)cc3)sc2c1 (racemic), the AUC at 504 h [1] was 70 µM·h, the Cmax [2] was 120 µM and the AUC at 504 h [3] was 17 µM·h. The Cmax [4] was 26 µM, the AUC at 504 h [5] was 9.6 µM·h and the Cmax [6] was 11000 nM.

With N[C@H](c1ccccc1)c1ccc(C(=O)Nc2nc3ccccc3s2)cc1 the Drug metabolism [7] was “Metabolite_Detected”.

Molecule COc1ccc2nc(NC(=O)c3ccc(C(N)c4ccccc4)cc3)sc2c1 (racemic) has an AUC at 504 h [1] of 77 µM·h, a Cmax [2] of 94 µM and an AUC at 504 h [3] of 160 µM·h. For the same molecule, the Cmax [4] was 61 µM, the AUC at 504 h [5] was 3 µM·h and the Cmax [6] was 1500 nM. The concentration at 7 h [8] was 7 µM.

In the case of COc1ccc2nc(NC(=O)c3ccc([C@H](N)c4ccccc4)cc3)sc2c1, the half-life at 0.1 µM [9] is reported as 1140 min, the half-life at 0.1 µM [10] is reported as > 2880 min and the half-life at 0.1 µM [11] is reported as > 2880 min. For the same molecule, the Drug metabolism [7] was “Metabolite_Detected”, the Drug metabolism [12] was “Metabolite_Notdetected” and the Drug metabolism [13] was “Metabolite_Notdetected”. The Activity (NCI-H2122 [14]) was “Active”, the Activity (NCI-H2122 [15]) was “Active” and the Activity (NCI-H2122 [16]) was “Active”. For the same molecule, the Activity (NCI-H2122 [17]) was “Active”, the concentration at 3 h [18] was > 5 µM and the concentration at 3 h [19] was > 5 µM. For the same molecule, the concentration at 3 h [20] was > 5 µM, the concentration at 3 h [21] was > 5 µM and the Activity [22] was “Non-Toxic”. The Activity [23] was “Non-Toxic”, the Activity [24] was “Non-Toxic” and the Activity [25] was “Non-Toxic”. For the same molecule, the Activity [26] was “Non-Toxic”, the Activity [27] was “Non-Toxic” and the Activity [28] was “Non-Toxic”. The Activity [29] was “Non-Toxic”, the Activity [30] was “Non-Toxic” and the Activity [31] was “Non-Toxic”. The Activity [32] was “Non-Toxic”, the Activity [33] was “Non-Toxic” and the Activity [34] was 17%. For the same molecule, the Activity [35] was 7%, the Activity [36] was 13% and the Activity [37] was 5%. For the same molecule, the AUC at 504 h [5] was 1.6 µM·h and the Cmax [6] was 900 nM.

COc1ccc2nc(NC(=O)c3ccc(C(=O)c4ccccc4)cc3)sc2c1 showed a Cmax [2] of 90 µM, an AUC at 504 h [3] of 2.6 µM·h and a Cmax [4] of 0.9 µM. It also gave an AUC at 504 h [5] of 0.6 µM·h and a Cmax [6] of 300 nM.

Reference: ChEMBL document CHEMBL4622978, “Tumor-Activated Benzothiazole Inhibitors of Stearoyl-CoA Desaturase” (J Med Chem, 2020)
